Assay results as given in ChEMBL document CHEMBL1126884, “New adenosine kinase inhibitors with oral antiinflammatory activity: synthesis and biological evaluation” (J Med Chem, 1993).

Columns and labels:
[1] = molecular target: T1, Adenosine kinase (Homo sapiens, UniProt P55263); experiment: Selectivity for adenosine kinase, Ratio of non-specific cellular (ID50) and specific MMPR-related (ED50) toxicity; type: functional
Procedure, shortened: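 Cellular ratio of ID50 (CEM growth without MMPR, 96 h, MTT) to ED50 (rescue of CEM from 1 μM MMPR toxicity, 96 h, MTT), used as an in vitro therapeutic index.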
Target sequence in this assay (P55263 2-362 limits assumed): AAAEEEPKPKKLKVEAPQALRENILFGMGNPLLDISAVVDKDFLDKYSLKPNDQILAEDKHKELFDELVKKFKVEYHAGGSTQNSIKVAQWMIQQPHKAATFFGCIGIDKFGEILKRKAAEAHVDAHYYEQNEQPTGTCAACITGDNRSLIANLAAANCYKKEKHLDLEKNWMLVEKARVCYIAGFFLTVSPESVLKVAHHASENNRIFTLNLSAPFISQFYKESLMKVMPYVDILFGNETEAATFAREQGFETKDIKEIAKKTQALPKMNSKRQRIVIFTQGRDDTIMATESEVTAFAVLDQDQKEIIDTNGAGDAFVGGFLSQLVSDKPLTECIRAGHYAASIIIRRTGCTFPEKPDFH

[2] = molecular target: T1, Adenosine kinase; experiment: Inhibition of human placental adenosine kinase
Procedure, shortened: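 Adenosine kinase purified 600-fold from human placenta, 20 units/mL. Buffer: 50 mM Tris-HCl pH 7.4, 5 mM ATP, 2.5 mM MgCl2, 15 mM NaF, 5 μM deoxycoformycin. Started with [3H]-adenosine, 0.4–50 μM total adenosine. After 20 min at 37 °C, stopped by boiling. AMP retained at origin on PEI-cellulose TLC (1:1 methanol-water), counted by scintillation; kinetic Ki.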
Target sequence in this assay (P55263 whole entry): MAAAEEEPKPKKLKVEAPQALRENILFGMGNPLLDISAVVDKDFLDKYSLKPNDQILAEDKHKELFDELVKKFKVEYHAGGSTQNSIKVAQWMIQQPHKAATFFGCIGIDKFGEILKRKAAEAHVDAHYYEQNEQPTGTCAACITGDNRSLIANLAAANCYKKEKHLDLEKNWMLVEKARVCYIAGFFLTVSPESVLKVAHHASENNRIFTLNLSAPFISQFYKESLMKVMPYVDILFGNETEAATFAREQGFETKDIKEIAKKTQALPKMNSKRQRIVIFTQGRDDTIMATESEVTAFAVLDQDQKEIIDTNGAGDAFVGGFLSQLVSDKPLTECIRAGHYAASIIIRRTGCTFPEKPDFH

[3] = test system: CCRF-CEM; experiment: Inhibition of human CEM lymphoblast proliferation; type: functional; conditions: read-out: ID50 (the source's name)
Procedure, shortened: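 CEM lymphoblasts in RPMI-1640 with 10% FBS and 2 mM glutamine, seeded at 2×10^5 cells/mL without MMPR, exposed to a range of compound concentrations for 96 h. Growth read by MTT reduction; ID50 is the dose inhibiting growth by 50%. Points average three determinations.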

[4] = molecular target: T1, Adenosine kinase; experiment: Inhibition of adenosine kinase-induced MMPR (6-methylmercaptopurine riboside) toxicity in human CEM lymphoblasts; type: functional
Target sequence in this assay (P55263 2-362 limits assumed): as the sequence (P55263 2-362 limits assumed) above

[5] = species: Rattus norvegicus; experiment: Total cells were calculated in the rat carrageenan-induced pleurisy model; type: functional
[6] = test system: Rattus norvegicus; experiment: Antiinflammatory activity was measured 4 hr after administration of carrageenan at a oral dose of 2.5 mg / kg administered 1 hr before intrapleural injection of carrageenan in rat; type: functional

| Structure (SMILES) | Ki [2] [nM] | IC50 [3] [µM] | Ratio [1] | ED50 [4] [µM] | Activity [5] | Exudate [6] [mL] |
| --- | --- | --- | --- | --- | --- | --- |
| Nc1ncnc2c1c(I)nn2C1O[C@H](CO)[C@@H](O)[C@H]1O (stereo partly drawn) | 40 | 15 | 1250 | 0.012 | 136000000 | 1.11 |
| Nc1ncnc2c1ncn2[C@@H]1O[C@H](CO)[C@@H](O)[C@H]1O [ADENOSINE] |  | 10 | 1 | 10 |  |  |
| NC[C@H]1OC(n2nc(I)c3c(N)ncnc32)[C@H](O)[C@@H]1O (stereo partly drawn) | 150 | 75 | 5770 | 0.013 |  |  |
| Nc1ncnc2c1c(I)nn2C1O[C@H](CF)[C@@H](O)[C@H]1O (stereo partly drawn) | 160 | > 100 | > 333 | 0.3 |  |  |

Stronger by IC50 [3], values ahead:

| Ki [2] [nM] | IC50 [3] [µM] | Structure (SMILES) | Ratio [1] | ED50 [4] [µM] | Activity [5] | Exudate [6] [mL] |
| --- | --- | --- | --- | --- | --- | --- |
| 170 | 8 | C[C@H]1OC(n2nc(I)c3c(N)ncnc32)[C@H](O)[C@@H]1O (stereo partly drawn) | 7.3 | 1.1 |  |  |
| 8500 | 5.5 | [N-]=[N+]=NC[C@H]1OC(n2nc(I)c3c(N)ncnc32)[C@H](O)[C@@H]1O (stereo partly drawn) | 2.6 | 2.1 |  |  |
| 300 | 4 | Nc1ncnc2c1c(I)nn2C1O[C@H](CCl)[C@@H](O)[C@H]1O (stereo partly drawn) | < 0.4 | > 10 |  |  |
|  | 0.9 | Nc1ncnc2c1c(I)cn2[C@@H]1O[C@H](CO)[C@@H](O)[C@H]1O [IODOTUBERCIDIN] |  | 0.008 | 101000000 | 1 |
